Data reported in ChEMBL document CHEMBL1148719, “Fine-tuning the amphiphilicity: a crucial parameter in the design of potent alpha-phenyl-N-tert-butylnitrone analogues” (J Med Chem, 2007).

Legend:
[1] = organism: Rattus norvegicus; assay: Inhibition of hydrogen peroxide-induced inactivation of mitochondrial NADH:ubiquinone oxidoreductase iron sulfur cluster N2 at 10 uM
How it was run: (§1)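 Rat brain submitochondrial particles were incubated for 30 min with hydrogen peroxide, peroxynitrite or doxorubicin, with or without nitrone at 10 µM. Complex I iron sulfur cluster N2 activity was measured as ferricyanide reduction. The value is the percentage inhibition of oxidative inactivation. Data are mean ± SEM (N = 10). Controls were vehicle-treated particles exposed to oxidotoxin alone; statistics were ANOVA with Bonferroni t-test.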

[2] = organism: Rattus norvegicus; assay: Inhibition of peroxynitrite-induced inactivation of mitochondrial NADH:ubiquinone oxidoreductase iron sulfur cluster N2 at 10 uM; how it was run: as §1
[3] = organism: Rattus norvegicus; assay: Inhibition of doxorubicin-induced inactivation of mitochondrial NADH:ubiquinone oxidoreductase iron sulfur cluster N2 at 10 uM; how it was run: as §1
[4] = Cytoprotection in rat mixed cortical cells cultures assessed as inhibition of hydrogen peroxide-induced cell death at 10 uM after 24 hrs; format: functional
How it was run: (§2)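 Mixed cortical cultures were treated for 24 h with oxidotoxin (hydrogen peroxide, peroxynitrite or doxorubicin, 200 µM), with antioxidant added at 10 µM. The value is the percentage inhibition of Trypan blue absorbance, read as enhanced cell survival. Data are mean ± SEM (N = 10). Comparison was against vehicle control by ANOVA with Bonferroni t-test.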

[5] = Cytoprotection in rat mixed cortical cells cultures assessed as inhibition of peroxynitrite-induced cell death at 10 uM after 24 hrs; format: functional; how it was run: as §2
[6] = Cytoprotection in rat mixed cortical cells cultures assessed as inhibition of doxorubicin-induced cell death at 10 uM after 24 hrs; format: functional; how it was run: as §2
[7] = system: Rotifers; assay: Cytoprotection against hydrogen peroxide-induced toxicity in rotifer assessed as viability at 10 uM; format: functional, Rotifera
How it was run: (§3)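 Whole rotifers were exposed for 24 h to oxidotoxin (hydrogen peroxide or doxorubicin, 200 µM), with nitrone antioxidant added at 10 µM. Read-out was the percentage of viable organisms. Data are mean ± SEM (N = 10). Comparison was against vehicle control by ANOVA followed by Bonferroni t-test.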

[8] = system: Rotifers; assay: Cytoprotection against doxorubicin-induced toxicity in rotifer assessed as viability at 10 uM; format: functional, Rotifera; how it was run: as §3
[9] = Toxicity against rat mixed cortical cells cultures at 10 uM; format: cell-based

Compound	inhibition [1]	inhibition [2]	inhibition [3]	inhibition at 10 µM [4]	inhibition at 10 µM [5]	inhibition at 10 µM [6]	Activity [7]	Activity [8]	Activity [9]
CC(C)(CNC(=O)CCC(F)(F)C(F)(F)C(F)(F)C(F)(F)C(F)(F)C(F)(F)F)/[N+]([O-])=C/c1ccc(CNC(=O)[C@H](O)[C@H](O)[C@H](O[C@@H]2O[C@H](CO)[C@H](O)[C@H](O)[C@H]2O)[C@@H](O)CO)cc1	51.9%	39.3%	57.3%	63.4%	40.1%	34.9%	40.6%	30.6%	
CC(C)(C)/[N+]([O-])=C/c1ccccc1	35%	27.6%	44.3%	25%	20.6%	24.2%	25.6%	18.7%	
CCCCCCCC(=O)NCC(C)(C)/[N+]([O-])=C/c1ccc(C(=O)NCC(=O)NC(CO)(CO)CO)cc1	59.2%	40.5%	83.5%	33.8%	30.5%	74.3%	24.1%	54.3%	
CCCCCCCC(=O)NCC(C)(C)/[N+]([O-])=C/c1ccc(CNC(=O)[C@H](O)[C@H](O)[C@H](O[C@@H]2O[C@H](CO)[C@H](O)[C@H](O)[C@H]2O)[C@@H](O)CO)cc1	78.3%	72.5%	90.7%	81%	61%	82%	83%	85.8%	
CC(C)(C)/[N+]([O-])=C\c1ccc(CNC(=O)[C@@H](O)[C@H](O)[C@H](O[C@@H]2O[C@H](CO)[C@H](O)[C@H](O)[C@H]2O)C(O)CO)cc1 (stereo partly specified)	25.1%	17.3%	13.5%	18.3%	17.3%	18.5%	18.6%	18.2%	
CCCCCCCC(=O)NCC(C)(C)/[N+]([O-])=C/c1ccccc1OCC									Toxic
